Among the data in ChEMBL document CHEMBL5154850, “A platform for the rapid synthesis of proteolysis targeting chimeras (Rapid-TAC) under miniaturized conditions” (Eur J Med Chem, 2022) are Activity and DC50 values, retold here.

Activity calls are given as the source filed them. The calls are words filed in the database; no cut-off is given here.

Experiment [1] deals with T1, von Hippel-Lindau disease tumor suppressor/Bromodomain-containing protein 4 (Homo sapiens, UniProt O60885+P40337). The experiment in a line: PROTAC activity at VHL/BRD4 in human MV4-11 cells assessed as induction of BRD4 degradation at 1 uM measured after 24 hrs by western blot analysis. The experiment is classed as cell-based. A digest of the protocol:
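MV-4-11 cells grown in IMDM with 10% FBS and 1% penicillin/streptomycin at 37 °C, 5% CO2. Library screen at 1 and 10 μM for 24 h; follow-up at 100, 30, 10 and 3 nM and dose response for 12 h. RIPA lysates, BCA-normalized, 7.5% SDS-PAGE, anti-BRD4 overnight at 4 °C, β-actin control, HRP-secondary chemiluminescence.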
For orientation: Immunoblotting shows a protein as a band on a membrane.

In experiment [2] the target is T2, von Hippel-Lindau disease tumor suppressor/Androgen receptor (Homo sapiens, UniProt P10275+P40337). The experiment in a line: PROTAC activity at VHL/AR in human LNCaP cells assessed as induction of AR degradation at 1 to 10 uM measured after 16 hrs by western blot analysis. The settings on record: dose 1-10 µM. Format: cell-based. A digest of the protocol: (§1)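 LNCaP cells kept in RPMI with 10% FBS, 1% HEPES, 1% sodium pyruvate and 1% penicillin/streptomycin at 37 °C, 5% CO2, then exposed to PROTACs for 16 h. Lysis in RIPA buffer with protease inhibitors and 1 mM PMSF. BCA-equalized protein run on 7.5% SDS-PAGE, blocked in 5% milk/TBS-T, anti-AR primary overnight at 4 °C, β-actin loading control, HRP secondary 1 h, chemiluminescent imaging.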
Target sequence in this assay (P10275 whole entry, looked up): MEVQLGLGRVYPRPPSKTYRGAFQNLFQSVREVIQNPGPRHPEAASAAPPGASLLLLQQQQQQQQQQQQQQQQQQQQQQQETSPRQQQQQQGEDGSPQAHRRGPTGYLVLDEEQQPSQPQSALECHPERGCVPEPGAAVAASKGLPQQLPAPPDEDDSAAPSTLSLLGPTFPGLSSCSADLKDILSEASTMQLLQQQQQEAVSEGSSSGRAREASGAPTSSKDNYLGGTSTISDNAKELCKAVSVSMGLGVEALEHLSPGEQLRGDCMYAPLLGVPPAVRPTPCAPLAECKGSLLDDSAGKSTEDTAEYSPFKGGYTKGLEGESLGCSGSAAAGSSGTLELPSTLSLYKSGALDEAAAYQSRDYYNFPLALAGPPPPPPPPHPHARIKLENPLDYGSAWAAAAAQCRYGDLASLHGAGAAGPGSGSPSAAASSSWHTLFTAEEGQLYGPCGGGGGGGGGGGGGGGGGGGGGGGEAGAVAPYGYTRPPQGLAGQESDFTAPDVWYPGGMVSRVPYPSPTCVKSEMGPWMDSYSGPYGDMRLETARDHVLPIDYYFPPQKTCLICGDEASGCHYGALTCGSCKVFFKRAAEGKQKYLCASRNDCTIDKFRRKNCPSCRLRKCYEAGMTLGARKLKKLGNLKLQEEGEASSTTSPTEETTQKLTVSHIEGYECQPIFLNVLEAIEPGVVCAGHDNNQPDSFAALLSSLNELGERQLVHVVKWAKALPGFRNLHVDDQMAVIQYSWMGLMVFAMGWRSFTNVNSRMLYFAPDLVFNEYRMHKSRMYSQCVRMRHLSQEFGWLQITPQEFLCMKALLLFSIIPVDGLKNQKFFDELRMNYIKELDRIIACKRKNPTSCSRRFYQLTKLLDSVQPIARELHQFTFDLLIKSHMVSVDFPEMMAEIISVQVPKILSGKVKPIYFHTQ
Target sequence in this assay (P40337 whole entry, looked up): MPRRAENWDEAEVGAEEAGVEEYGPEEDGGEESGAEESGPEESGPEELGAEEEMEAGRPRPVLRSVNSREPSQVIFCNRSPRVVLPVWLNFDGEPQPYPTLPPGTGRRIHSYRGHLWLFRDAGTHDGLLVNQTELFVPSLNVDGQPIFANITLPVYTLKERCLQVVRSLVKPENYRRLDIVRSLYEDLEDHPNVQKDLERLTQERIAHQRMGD

The target in experiment [3] is T2, von Hippel-Lindau disease tumor suppressor/Androgen receptor. The experiment in a line: PROTAC activity at VHL/AR in human LNCaP cells assessed as reduction in AR level at 100 nM measured after 6 hrs by western blot analysis. The experiment is classed as cell-based. An outline of the steps:
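AR time-course blot in LNCaP cells (RPMI, 10% FBS, 37 °C, 5% CO2) with degrader at 100 nM over varied exposure times. Lysates in RIPA with protease inhibitors, equal protein by BCA, 7.5% SDS-PAGE, anti-AR overnight at 4 °C, β-actin loading reference, HRP detection.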
Target sequence in this assay (P10275 whole entry, looked up): as the sequence (P10275 whole entry, looked up) above
Target sequence in this assay (P40337 whole entry, looked up): as the sequence (P40337 whole entry, looked up) above

Experiment [4] shares this target. The experiment in a line: PROTAC activity at VHL/AR in human LNCaP cells assessed as induction of AR degradation at 0.01 to 1 uM measured after 16 hrs by western blot analysis. The settings on record: dose 0.1-10 µM, in the assay text read “0.1 to 10 uM” for “0.01 to 1 uM”. The experiment is classed as cell-based. A digest of the protocol:
as §1
Target sequence in this assay (P10275 whole entry, looked up): as the sequence (P10275 whole entry, looked up) above
Target sequence in this assay (P40337 whole entry, looked up): as the sequence (P40337 whole entry, looked up) above

The target is the same in experiment [5]. The experiment in a line: PROTAC activity at VHL/AR in human LNCaP cells assessed as induction of AR degradation at 10 uM measured after 16 hrs by western blot analysis relative to control. The experiment is classed as cell-based. A digest of the protocol: as §1
Target sequence in this assay (P10275 whole entry, looked up): as the sequence (P10275 whole entry, looked up) above
Target sequence in this assay (P40337 whole entry, looked up): as the sequence (P40337 whole entry, looked up) above
Experiment [6] has the same target. The experiment in a line: PROTAC activity at VHL/AR in human LNCaP cells assessed as induction of AR degradation at 1 uM measured after 16 hrs by western blot analysis relative to control. Format: cell-based. An outline of the steps:
as §1
Target sequence in this assay (P10275 whole entry, looked up): as the sequence (P10275 whole entry, looked up) above
Target sequence in this assay (P40337 whole entry, looked up): as the sequence (P40337 whole entry, looked up) above

Experiment [7] has the same target. The experiment in a line: PROTAC activity at VHL/AR in human LNCaP cells assessed as induction of AR degradation measured after 16 hrs by western blot analysis. Format: cell-based. A digest of the protocol: as §1
Target sequence in this assay (P10275 whole entry): as the sequence (P10275 whole entry, looked up) above
Target sequence in this assay (P40337 whole entry): as the sequence (P40337 whole entry, looked up) above
Experiment [8] concerns the target T1, von Hippel-Lindau disease tumor suppressor/Bromodomain-containing protein 4. The experiment in a line: PROTAC activity at VHL/BRD4 in human MV4-11 cells assessed as induction of BRD4 degradation measured after 12 hrs by western blot analysis.
Experiment [9] has the same target. The experiment in a line: PROTAC activity at VHL/BRD4 in human MV4-11 cells assessed as induction of BRD4 degradation at 3 to 100 nM measured after 12 hrs by western blot analysis. The settings on record: dose 3-100 nM.

T1 sequence (P40337 whole entry, looked up, other chains not shown): as the sequence (P40337 whole entry, looked up) above

As for `Cc1ncsc1-c1ccc(CNC(=O)[C@@H]2C[C@@H](O)CN2C(=O)[C@@H](NC(=O)CCCCN2Cc3ccc(NC(=O)C[C@@H]4N=C(c5ccc(Cl)cc5)c5c(sc(C)c5C)-n5c(C)nnc54)cc3C2=O)C(C)(C)C)cc1`, the result in experiment [1] was Active.
Consider `Cc1ncsc1-c1ccc(CNC(=O)[C@@H]2C[C@@H](O)CN2C(=O)[C@@H](NC(=O)CCCCN2Cc3cc(C(=O)N[C@H]4C(C)(C)[C@H](Oc5ccc(C#N)c(Cl)c5)C4(C)C)ccc3C2=O)C(C)(C)C)cc1`, for which the outcome in [2] was Active.
A word on the DC50: it is the concentration at which degradation of the target reaches its halfway point. For the compound `Cc1ncsc1-c1ccc(CNC(=O)[C@@H]2C[C@@H](O)CN2C(=O)[C@@H](NC(=O)CCCCCCCN2Cc3ccc(C(=O)N[C@H]4C(C)(C)[C@H](Oc5ccc(C#N)c(Cl)c5)C4(C)C)cc3C2=O)C(C)(C)C)cc1`, the outcome in [3], in experiment [2] and in experiment [4] was Active. In addition, the Activity in experiment [5] is 40%; in [6], 73%. In addition, the DC50 in [7] is 41.9 nM.
Consider `Cc1ncsc1-c1ccc(CNC(=O)[C@@H]2C[C@@H](O)CN2C(=O)[C@@H](NC(=O)CCCCCCCCN2Cc3cc(C(=O)N[C@H]4C(C)(C)[C@H](Oc5ccc(C#N)c(Cl)c5)C4(C)C)ccc3C2=O)C(C)(C)C)cc1`, for which the result in experiment [2] was Active.
On the same count and under the same terms, in the case of `CC1(C)[C@H](NC(=O)c2ccc3c(c2)CN(C2CCC(=O)NC2=O)C3=O)C(C)(C)[C@H]1Oc1ccc(C#N)c(Cl)c1` (some centres not stated) it was “Active”; in that of `Cc1ncsc1-c1ccc(CNC(=O)[C@@H]2C[C@@H](O)CN2C(=O)[C@@H](NC(=O)CCCCCCN2Cc3cc(C(=O)N[C@H]4C(C)(C)[C@H](Oc5ccc(C#N)c(Cl)c5)C4(C)C)ccc3C2=O)C(C)(C)C)cc1`, “Active”.
With `Cc1ncsc1-c1ccc(CNC(=O)[C@@H]2C[C@@H](O)CN2C(=O)[C@@H](NC(=O)CCCCCN2Cc3cc(C(=O)N[C@H]4C(C)(C)[C@H](Oc5ccc(C#N)c(Cl)c5)C4(C)C)ccc3C2=O)C(C)(C)C)cc1`, in experiment [2], the outcome was Active.
The same measure, in the same setting: in the case of `Cc1ncsc1-c1ccc(CNC(=O)[C@@H]2C[C@@H](O)CN2C(=O)[C@@H](NC(=O)CCCCCCCCCCN2Cc3cc(C(=O)N[C@H]4C(C)(C)[C@H](Oc5ccc(C#N)c(Cl)c5)C4(C)C)ccc3C2=O)C(C)(C)C)cc1` it was “Active”.
As for `Cc1ncsc1-c1ccc(CNC(=O)[C@@H]2C[C@@H](O)CN2C(=O)[C@@H](NC(=O)CCCCCCCN2Cc3cc(C(=O)N[C@H]4C(C)(C)[C@H](Oc5ccc(C#N)c(Cl)c5)C4(C)C)ccc3C2=O)C(C)(C)C)cc1`, in [4], the outcome was Active.
Consider `Cc1ncsc1-c1ccc(CNC(=O)[C@@H]2C[C@@H](O)CN2C(=O)[C@@H](NC(=O)CCCCCCCNC(=O)c2ccc(C(=O)N[C@H]3C(C)(C)[C@H](Oc4ccc(C#N)c(Cl)c4)C3(C)C)cc2)C(C)(C)C)cc1`, for which the outcome in experiment [4] was Active.
In the case of `Cc1ncsc1-c1ccc(CNC(=O)[C@@H]2C[C@@H](O)CN2C(=O)[C@@H](NC(=O)COCCOCCOCCN2Cc3cc(C(=O)N[C@H]4C(C)(C)[C@H](Oc5ccc(C#N)c(Cl)c5)C4(C)C)ccc3C2=O)C(C)(C)C)cc1`, the result in experiment [2] was Active.
As for `Cc1ncsc1-c1ccc(CNC(=O)[C@@H]2C[C@@H](O)CN2C(=O)[C@@H](NC(=O)COCCOCCOCCOCCN2Cc3cc(C(=O)N[C@H]4C(C)(C)[C@H](Oc5ccc(C#N)c(Cl)c5)C4(C)C)ccc3C2=O)C(C)(C)C)cc1`, the result in [2] was Active.
For `Cc1ncsc1-c1ccc(CNC(=O)[C@@H]2C[C@@H](O)CN2C(=O)[C@@H](NC(=O)CCN2Cc3cc(C(=O)N[C@H]4C(C)(C)[C@H](Oc5ccc(C#N)c(Cl)c5)C4(C)C)ccc3C2=O)C(C)(C)C)cc1`, the result in experiment [2] was Active.
Take `Cc1ncsc1-c1ccc(CNC(=O)[C@@H]2C[C@@H](O)CN2C(=O)[C@@H](NC(=O)COCCN2Cc3cc(C(=O)N[C@H]4C(C)(C)[C@H](Oc5ccc(C#N)c(Cl)c5)C4(C)C)ccc3C2=O)C(C)(C)C)cc1`: the outcome in [2] was Active.
The same measure, in the same setting: then `Cc1ncsc1-c1ccc(CNC(=O)[C@@H]2C[C@@H](O)CN2C(=O)[C@@H](NC(=O)COCCOCCN2Cc3cc(C(=O)N[C@H]4C(C)(C)[C@H](Oc5ccc(C#N)c(Cl)c5)C4(C)C)ccc3C2=O)C(C)(C)C)cc1`, with “Active”.
In the case of `Cc1ncsc1-c1ccc(CNC(=O)[C@@H]2C[C@@H](O)CN2C(=O)[C@@H](NC(=O)CCCCN2Cc3cc(NC(=O)C[C@@H]4N=C(c5ccc(Cl)cc5)c5c(sc(C)c5C)-n5c(C)nnc54)ccc3C2=O)C(C)(C)C)cc1`, the 50% degradation concentration (DC50) in [8] was determined as 8.9 nM. The outcome in experiment [9] was Active.
